Reference: ChEMBL document CHEMBL1914459 (Bioorg Med Chem Lett, 2011)

How the values were obtained:
[1] = Lipophilicity, log D of the compound at pH 7.4; conditions: buffer
[2] = molecular target: T1, Prostaglandin D2 receptor 2 (Homo sapiens, UniProt Q9Y5Y4); experiment: Displacement of [3H]PGD2 from human CRTH2 receptor
T1 sequence (Q9Y5Y4 whole entry): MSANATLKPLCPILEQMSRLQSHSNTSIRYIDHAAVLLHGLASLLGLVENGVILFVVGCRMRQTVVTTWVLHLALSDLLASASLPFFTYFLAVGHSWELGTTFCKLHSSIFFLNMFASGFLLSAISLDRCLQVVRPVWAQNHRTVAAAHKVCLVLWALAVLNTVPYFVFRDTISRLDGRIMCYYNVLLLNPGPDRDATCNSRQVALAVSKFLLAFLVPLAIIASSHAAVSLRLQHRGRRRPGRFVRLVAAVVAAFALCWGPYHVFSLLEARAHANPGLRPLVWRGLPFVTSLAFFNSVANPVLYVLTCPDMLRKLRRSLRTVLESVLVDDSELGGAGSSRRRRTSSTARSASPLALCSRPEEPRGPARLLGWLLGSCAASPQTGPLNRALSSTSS
Summary of the method: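 Radioligand binding with ³H-PGD₂ as the labelled ligand; IC₅₀ reported as mean of n >2 measurements.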

[3] = Inhibition of human recombinant aldose reductase 2 after 15 mins by spectrophotometry analysis
[4] = Intrinsic clearance in rat hepatocytes assessed as per 1 x 10^6 cells
[5] = molecular target: Aldehyde reductase AKR1A1 (Homo sapiens); experiment: Inhibition of human recombinant aldose reductase 1 after 15 mins by spectrophotometry analysis
[6] = molecular target: T1, Prostaglandin D2 receptor 2; experiment: Antagonist activity at human CRTh2 receptor expressed in HEK cells assessed as inhibition of PGD2-induced calcium flux; assay type: functional, cell-based, HEK293
[7] = molecular target: Cytochrome P450 2C9 (Homo sapiens, UniProt P11712); experiment: Inhibition of CYP2C9; assay type: ADME
Chain of Cytochrome P450 2C9 (P11712 whole entry): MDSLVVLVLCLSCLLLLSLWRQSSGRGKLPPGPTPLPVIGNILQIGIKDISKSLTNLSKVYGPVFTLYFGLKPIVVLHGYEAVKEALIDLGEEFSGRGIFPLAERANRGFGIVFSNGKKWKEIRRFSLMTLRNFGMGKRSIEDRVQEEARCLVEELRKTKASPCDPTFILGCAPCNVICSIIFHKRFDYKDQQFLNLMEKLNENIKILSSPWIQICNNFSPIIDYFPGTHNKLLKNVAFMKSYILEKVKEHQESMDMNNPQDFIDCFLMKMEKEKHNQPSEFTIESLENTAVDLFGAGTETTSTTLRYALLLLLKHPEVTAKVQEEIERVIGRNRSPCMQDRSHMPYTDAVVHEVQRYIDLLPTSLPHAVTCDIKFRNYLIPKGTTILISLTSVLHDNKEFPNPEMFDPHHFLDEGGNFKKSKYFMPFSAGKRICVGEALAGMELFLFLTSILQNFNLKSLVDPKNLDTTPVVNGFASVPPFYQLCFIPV

[8] = Clearance in Sprague-Dawley rat at 1 mg/kg, iv; assay type: ADME, organism-based; design: dose 1 mg/kg, route intravenous; conditions: in vivo
[9] = Oral bioavailability in Sprague-Dawley rat at 3 mg/kg; assay type: ADME, organism-based; conditions: in vivo
[10] = Half life in Sprague-Dawley rat at 1 mg/kg, iv; assay type: ADME, organism-based; design: dose 1 mg/kg, route intravenous; conditions: in vivo
[11] = Volume of distribution at steady state in Sprague-Dawley rat at 1 mg/kg, iv; assay type: ADME, organism-based; design: dose 1 mg/kg, route intravenous; conditions: in vivo, read-out: Vdss
[12] = species on record: Homo sapiens; experiment: Selectivity ratio of IC50 for human recombinant aldose reductase 1 to IC50 for human CRTh2 receptor
Summary of the method: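 Ratio of two IC50s from separate assays. […] ALR1 activity was followed at […] as NADPH oxidation, at 22 °C. All reagents except NADPH were preincubated 15 min before NADPH started the reaction. Initial linear rates were corrected for non-enzymatic NADPH oxidation, and % inhibition was taken against no-compound control.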

[13] = Oral bioavailability in Sprague-Dawley rat at 4 mg/kg; assay type: ADME, organism-based; conditions: in vivo
[14] = molecular target: Aldo-keto reductase family 1 member B1 (Rattus norvegicus, UniProt P07943); experiment: Inhibition of rat aldose reductase

| logD [1] | IC50 [2] [nM] | IC50 [3] [nM] | hepatocyte CLint [4] [µL/min/1e6 cells] | SMILES | other results |
| --- | --- | --- | --- | --- | --- |
| 0.6 | 11 |  |  | Cc1c(Sc2ccc(Cl)cc2)c2c(S(C)(=O)=O)cccc2n1CC(=O)O |  |
| 0.9 | 32 |  |  | Cc1c(Sc2ccc(Cl)cc2)c2c(Cl)nccc2n1CC(=O)O |  |
| 0.5 | 71 |  |  | Cc1c(Sc2ccc(Cl)cc2)c2cc(S(C)(=O)=O)ccc2n1CC(=O)O |  |
| 0.4 | 56 |  |  | Cc1ccc2c(n1)c(Sc1ccc(Cl)cc1)c(C)n2CC(=O)O |  |
| 2.2 | 1.3 | 3550 |  | Cc1c(F)ccc2c1c(Sc1ccc(Cl)cc1)c(C)n2CC(=O)O | IC50 [5]: 2240 nM |
| 1.6 | 6.1 | 4730 | 6 | Cc1c(Sc2ccc(Cl)cc2)c2c(C#N)c(Cl)ccc2n1CC(=O)O | IC50 [5]: 2240 nM |
|  | 15 |  | 18 | Cc1ccc2c(c1)c(Sc1ccc(Cl)cc1)c(C)n2CC(=O)O | IC50 [6]: 87 nM; IC50 [7]: 800 nM |
| -0.9 | 45 |  | < 3 | CNC(=O)c1cccc2c1c(Sc1ccc(Cl)cc1)c(C)n2CC(=O)O |  |
| 1.8 | 1.6 | > 7940 | 19 | Cc1c(Sc2ccc(Cl)cc2)c2cc(F)ccc2n1CC(=O)O | IC50 [5]: 3160 nM |
|  | 501 |  |  | Cc1c(Sc2ccc(Cl)cc2)c2cc(Cl)ccc2n1C(C)C(=O)O (stereo unspecified) |  |
|  | 178 |  | 29 | Cc1c(Sc2ccc(Cl)cc2)c2cc(Cl)c(C#N)cc2n1CC(=O)O |  |
| 1.6 |  |  |  | CCN(C(C)=O)c1cccc2c1c(Sc1ccc(Cl)cc1)c(C)n2CC(=O)O |  |
| 0.8 | 159 |  | < 3 | Cc1c(Sc2ccc(Cl)cc2)c2ccc(S(C)(=O)=O)cc2n1CC(=O)O |  |
| 2.5 | 42 | 2000 | 64 | Cc1c(Sc2ccc(Cl)cc2)c2ccc(Cl)cc2n1CC(=O)O |  |
| 0.2 | 56 |  | 8 | CC(=O)Nc1ccc2c(c1)c(Sc1ccc(Cl)cc1)c(C)n2CC(=O)O |  |
| 2.2 | 25 | 5010 |  | Cc1c(Sc2ccc(Cl)cc2)c2c(Cl)cccc2n1CC(=O)O | IC50 [5]: 1780 nM |
|  | 89 |  |  | O=C(O)Cn1cc(Sc2ccc(Cl)cc2)c2cc(Cl)ccc21 |  |
| 0.2 | 1.8 | > 5310 | 6 | Cc1c(Sc2ccc(Cl)cc2)c2c(NS(C)(=O)=O)cccc2n1CC(=O)O | clearance [8]: 11 mL/min/kg; half-life [10]: 1.7 h; Vd [11]: 1.1 L/kg; IC50 [7]: 10000 nM; bioavailability [13]: 42% |
| 2 | 60 | 11200 | 75 | Cc1c(Sc2ccc(Cl)cc2)c2cccc(Cl)c2n1CC(=O)O |  |
| 3.7 | 3.5 | 4470 |  | Cc1c(Sc2ccc(Cl)cc2)c2cc(-c3ccccc3)ccc2n1CC(=O)O | IC50 [5]: 1780 nM |
|  | 13 |  |  | Cc1c(Sc2ccc(Cl)cc2)c2cc(Cl)ccc2n1CC(=O)O | IC50 [6]: 35 nM |

Continued, molecule first:

| SMILES | logD [1] | IC50 [2] [nM] | IC50 [3] [nM] | hepatocyte CLint [4] [µL/min/1e6 cells] | other results |
| --- | --- | --- | --- | --- | --- |
| Cc1ccc2c(c1)c(S(=O)(=O)c1ccc(Cl)cc1)c(C)n2CC(=O)O | 0.1 | 26 | 6310 |  |  |
| Cc1ccc2c(c1)c(Sc1ccccc1Cl)c(C)n2CC(=O)O | 1.7 | 2.6 | 11200 | 24 |  |
| Cc1ccc2c(c1)c(Sc1cccc(Cl)c1)c(C)n2CC(=O)O | 1.9 | 3 | 3160 | 31 |  |
| CCS(=O)(=O)c1ccc(Oc2c(C)n(CC(=O)O)c3ccc(C(F)(F)F)cc23)cc1 | 0.3 | 3.5 | > 10000 |  | IC50 [5]: 3980 nM |
| Cc1c(Sc2ccc(Cl)cc2)c2c(-c3ccccc3)cccc2n1CC(=O)O | 2.6 | 1 |  | 25 |  |
| CCS(=O)(=O)Nc1cccc2c1c(Oc1ccc(Cl)cc1)c(C)n2CC(=O)O |  | 36 |  |  |  |
| Cc1c(Oc2ccc(Cl)cc2)c2c(NS(C)(=O)=O)cccc2n1CC(=O)O | -1 | 3.5 |  | 8 | clearance [8]: 20 mL/min/kg; bioavailability [9]: > 46%; half-life [10]: 1.4 h; Vd [11]: 1.7 L/kg |
| COc1cccc(S(=O)(=O)c2c(C)n(CC(=O)O)c3ccc(C)cc23)c1 | -0.4 | 71 | 724 | 14 | IC50 [5]: 115 nM; Ratio IC50 [12]: < 20 |
| Cc1c(Sc2ccc(Cl)cc2)c2cc(Cl)ccc2n1Cc1nnn[nH]1 |  | 1470 |  |  |  |
| Cc1c(S(=O)(=O)c2ccc(Cl)cc2)c2cc(F)ccc2n1CC(=O)O | -0.2 | 7.1 |  | < 3 |  |
| Cc1c(Oc2ccc(Cl)cc2)c2c(-c3ccccc3)cccc2n1CC(=O)O |  | 4 |  | 14 |  |
| COc1ccc(Sc2c(C)n(CC(=O)O)c3ccc(C)cc23)cc1 | 1 | 7.1 | 251 | 24 | IC50 [5]: 282 nM |
| Cc1c(Oc2ccc(Cl)cc2)c2cc(C(F)(F)F)ccc2n1CC(=O)O | 2.3 | 11 |  |  |  |
| Cn1c(CC(=O)O)c(Sc2ccccc2)c2ccccc21 |  | 794 |  |  |  |
| CC(=O)Nc1cccc2c1c(S(=O)(=O)c1ccc(Cl)cc1)c(C)n2CC(=O)O | 0.4 | 7.1 | 4470 | < 1 | IC50 [5]: 708 nM; Ratio IC50 [12]: 100; clearance [8]: 4 mL/min/kg; bioavailability [9]: < 10%; half-life [10]: 0.9 h; Vd [11]: 0.2 L/kg |
| Cc1c(Oc2ccc(Cl)cc2)c2cc(F)ccc2n1CC(=O)O | 1.3 | 5 |  | < 3 |  |
| Cc1c(Sc2ccc(Cl)cc2)c2c(-c3cnccn3)cccc2n1CC(=O)O | 0 | 0.6 |  | 12 |  |
| Cc1c(Sc2ccc(Cl)cc2)c2c(-c3nccs3)cccc2n1CC(=O)O |  | 3.5 |  |  |  |
| Cc1ccc2c(c1)c([S+]([O-])c1ccc(Cl)cc1)c(C)n2CC(=O)O (stereo unspecified) | 0.1 | 1000 |  | < 5 |  |
| Cc1c(S(=O)(=O)c2ccc(Cl)cc2)c2c(NS(C)(=O)=O)cccc2n1CC(=O)O | -0.8 | 7.9 | > 5840 |  | IC50 [5]: 63 nM |
| Cc1ccc2c(c1)c(S(=O)(=O)c1c(Cl)cccc1Cl)c(C)n2CC(=O)O |  | 126 |  |  |  |
| Cc1ccc2c(c1)c(S(=O)(=O)c1ccccc1Cl)c(C)n2CC(=O)O |  | 178 |  | 21 |  |
| Cc1ccc2c(c1)c(S(=O)(=O)c1cccc(Cl)c1)c(C)n2CC(=O)O |  | 79 |  |  |  |
| CC(=O)Nc1cccc2c1c(Oc1ccc(Cl)cc1)c(C)n2CC(=O)O | -1.4 | 18 |  |  |  |
| Cc1ccc2c(c1)c(Sc1ccc(S(C)(=O)=O)cc1)c(C)n2CC(=O)O | -0.1 | 1.4 | > 10000 | 7 | IC50 [7]: 5200 nM |
| Cc1ccc2c(c1)c(Sc1ccccc1)c(C)n2CC(=O)O |  | 20 |  |  | IC50 [14]: 157 nM; IC50 [6]: 25 nM |
